The entries come from a sample that favours hits as a whole.
PfGluPho inh = PfG6PD enzyme inhibitors, primary screen, biochemical, fluorescence intensity, uHTS | PfGluPho enzyme, NADPH resazurin-diaphorase fluorescence | AID 504690, 2011 | inhibition, % at 20 µM | glucose-6-phosphate dehydrogenase-6-phosphogluconolactonase (Plasmodium falciparum 3D7) | 0.78% of 350,000 active;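 active means inhibition reaching at least a set limit at 20 µM in the primary screen, cut at about 59% in these data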;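 further: 0% = DMSO wells with substrate and 100% = DMSO wells lacking glucose-6-phosphate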
Diaph act CS = compounds boosting diaphorase resazurin reduction – biochemical, uHTS, resorufin fluorescence, counter-screen for diaphorase-coupled primary assays, primary screen. 0.005% of 190,000 active. Diaphorase/resazurin coupled assay, 16 min; stronger effect = higher value; 1 = vehicle wells, 0 = NADH-free wells. activation factor at 20 µM. AID 1229, 2008;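 active means diaphorase activity raised at least twofold by the compound at 20 µM; inactive means activation factor below 2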
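Material: bacterial diaphorase enzyme (C. kluyveri); amount: enzyme 0.07 U/mL final; reagent: NADH substrate 0.114 mM plus resazurin dye 0.1 mM, final; doses: single compound dose of 20 µM, 1% DMSO final; timing: 16 min enzyme reaction, ambient temperature; measured by: fluorescence of resorufin, 544 nm excitation, 590 nm emission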
G6PDH counter = L. mesenteroides G6PDH inhibitors, counter-screen for G6PDH-coupled screening assays, biochemical, Leuconostoc mesenteroides enzyme; Purified L. mesenteroides G6PDH, diaphorase/resazurin coupled fluorescence, 45 min; inhibition, % at 5 µM; 0.12% of 200,000 active; AID 1020, 2008
DTT redox prof = compounds producing H2O2 with reducing agent – biochemical, NIH compound library profiling, artefact control for MLSCN library redox annotation, primary screen; activation, % at 10 µM; 0.03% of 200,000 active; AID 878, 2007; DTT-dependent redox cycling H2O2, phenol red/HRP absorbance; 100% = 100 µM peroxide control, 0% = buffer;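 active means activation of at least 50% relative to the plate's high and low controls in the primary single-dose screen; inactive means activation below 50%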;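 further: compound incubated with DTT at 0.8 mM final as the reducing agent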
Lmaj promast = Leishmania major promastigote growth inhibition, primary screen. inhibition, % at 10 µM. AID 1063, 2008. Leishmania major promastigotes, resazurin fluorescence viability. 9% of 200,000 active;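 further: promastigotes grown with compound for 44 hours at 28 °C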
Diaph inh CS = diaphorase inhibitors and chemical oxidizers, primary screen, counter-screen for diaphorase-coupled primary assays, biochemical, uHTS, resorufin fluorescence. inhibition, % at 20 µM. diaphorase resazurin-to-resorufin fluorescence, NADH, 16 min; bacterial (C. kluyveri) enzyme, not human. AID 1217, 2008. 0.69% of 190,000 active;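 active means primary screen inhibition at 20 µM above a set limit, cut at about 50% in these data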;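 further: plate controls were DMSO with full reaction for no effect and wells lacking NADH for full effect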
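Test system: Clostridium kluyveri diaphorase enzyme / Quantity: diaphorase at 0.14 U/mL in enzyme working solution / Incubation: 16-min room-temperature incubation before reading / Benchmarks: NADH-free wells as positive control, DMSO-only neutral wells / Signal: resorufin fluorescence 544/590 nm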
An asterisk follows results filed as active; x = no result shown. Unless noted, no stated cut-off is given here; in the data, active means inhibition above about 50%; inactive means the rest.

SMILES	PfGluPho inh	Diaph act CS	G6PDH counter	DTT redox prof	Lmaj promast	Diaph inh CS
C/C(CCc1ccc2c(c1)OCO2)=N\N=C1\NC(=O)CC(C(=O)Nc2ccc(Cl)cc2)S1 (centres undefined)	-3	0.8	4	1	-7	24
CCCCN(CC)CCCNC(=O)c1cc2c(=O)n(C)c3ccccc3c2n1C	19	0.9	1	0	80*	6
CCCCCCOC(=O)c1ccc(NC(=O)c2cc(OC)c(OC)c(OC)c2Br)cc1	22	0.9	4	0	-2	13
CCOc1cc(CNCCSc2nnnn2C)cc(Br)c1OCc1ccccc1F	5	0.9	0	-5	36	10
CCCn1c(=N)c(C(=O)NCc2ccc3c(c2)OCO3)cc2c(=O)n3cccc(C)c3nc21	-6	1.1	-8	3	96*	-12
CN(C(=O)COC(=O)CSc1cc(Cl)ccc1Cl)c1c(N)n(Cc2ccccc2)c(=O)[nH]c1=O	11	x	x	x	x	x
Cc1nc(NC(=O)c2ccccc2)sc1-c1csc(NCc2ccccc2)n1	6	0.7	6	5	86*	27
C/C(=N\NC(=O)CC1N=C(Cc2ccccc2)NNC1=O)c1ccc(Cl)cc1Cl (centres undefined)	-2	0.9	-2	1	15	10
CC(C)c1ccc(N(CC(=O)Nc2ccc(S(=O)(=O)N3CCOCC3)cc2)S(C)(=O)=O)cc1	13	1	2	0	90*	0
Nc1cccc(CCc2nc3cc4ccccc4cc3[nH]2)c1	27	0.8	-19	0	97*	17
CC(C)C(C)NC(=O)COc1ccc(OCc2ccccc2)cc1 (centres undefined)	4	0.9	3	0	-7	14
Cc1ccccc1C1CC(c2cccs2)Nc2nnnn21 (centres undefined)	-4	1.1	-1	0	0	-12
Nc1[nH]c(=O)[nH]c(=O)c1N=Nc1cccc(Cl)c1	-18	0.8	17	-1	-5	15
CCOC(=O)C1=C(O)/C(=C/c2cc(OC)c(OC)c(OC)c2)SC1=Nc1ccc(OC)cc1	-1	0.9	0	-3	2	8
COc1ccccc1NS(=O)(=O)c1cccc(NC(=O)NC2CCCCC2)c1	-4	0.7	-13	1	99*	26
Cc1ccc(N(C(=O)c2csnn2)C(C(=O)NC2CCCC2)c2ccccn2)c(C)c1 (centres undefined)	5	x	x	x	x	x
CCCn1c(NCc2ccc3c(c2)OCO3)nc2ccccc21	-11	1	3	0	82*	3
Cc1ccc(OCCCN(C)C)c(Br)c1	7	0.8	0	0	60*	18
O=C(Nc1ccccc1)/C(=C/c1ccc(F)cc1)NC(=O)c1ccco1	6	x	x	x	x	x
COc1cc(C=O)ccc1OCCOCCOc1cc(C)ccc1Cl	0	0.9	-1	2	73*	14
Cc1ccc(-c2nc3c(c(=O)c4ccccc4n3C)c(=O)n2-c2ccc(F)cc2)cc1	-4	x	x	x	x	x
Cc1ccc(S(=O)(=O)N2C(=O)CCC2C(=O)O/N=C(\N)c2ccccc2)cc1 (centres undefined)	-6	x	x	x	x	x
CC1CC(=O)C(C2c3ccccc3CCN2C(=O)CCl)C(=O)C1 (centres undefined)	-2	0.8	1	0	51*	18
Cc1ccccc1N1C(=O)CN(Cc2sccc2C)C1=S	6	0.9	8	0	93*	11
Cc1cc(C(=O)COC(=O)c2ccc(N)c([N+](=O)[O-])c2)c(C)n1-c1ccc2c(c1)OCO2	10	0.8	8	1	71*	23
